In data set [1] the test system is Mus musculus. As to the kind of experiment: Toxicity in db/db mouse assessed as food intake at 300 mg/kg, po bid for 12 to 13 days measured on day 10 (reference value: 6.06 +/-0.36 gms/day). Type of data set: organism-based. More on the design: dose 300 mg/kg, route oral. The following applies: in vivo.
In data set [2] the test system is Mus musculus. Nature of the data set: Toxicity in db/db mouse assessed as liver weight at 300 mg/kg, po bid for 12 to 13 days measured on day 12 to 13 (reference value: 1.57 +/-0.04 gms). More on the design: dose 300 mg/kg, route oral. The format is organism-based. The following applies: in vivo.
Data set [3] relates to Mus musculus. Nature of the data set: Toxicity in db/db mouse assessed as body weight at 300 mg/kg, po bid for 12 to 13 days measured on day 10 (reference value: 39.2 +/-0.6 gms). To be noted: in vivo. More on the design: dose 300 mg/kg, route oral. Type of data set: organism-based.
Data set [4] has as its system Mus musculus. Nature of the data set: Toxicity in C57BL/6J mouse assessed as fasting plasma glucose level at 300 mg/kg, po bid for 12 to 13 days measured on day 15 (reference value: 78 +/-6 mg/dl). More on the design: dose 300 mg/kg, route oral. The following applies: in vivo. The format is organism-based.
Data set [5] deals with Mus musculus. Nature of the data set: Toxicity in C57BL/6J mouse assessed as liver weight at 300 mg/kg, po bid for 12 to 13 days measured on day 15 (reference value: 0.74 +/-0.03 gms). Type of data set: organism-based. More on the design: dose 300 mg/kg, route oral. To be noted: in vivo.
Data set [6] concerns Mus musculus. As to the kind of experiment: Antidiabetic activity in db/db mouse assessed as serum insulin level at 300 mg/kg, po bid for 12 to 13 days measured on day 12 to 13 (reference value: 7.30 +/-1.10 ng/ml). The format is functional.
Data set [7] deals with T1, Phosphatidylinositol 3,4,5-trisphosphate 5-phosphatase 2 (Mus musculus) (UniProt Q6P549).
T1 sequence (whole entry): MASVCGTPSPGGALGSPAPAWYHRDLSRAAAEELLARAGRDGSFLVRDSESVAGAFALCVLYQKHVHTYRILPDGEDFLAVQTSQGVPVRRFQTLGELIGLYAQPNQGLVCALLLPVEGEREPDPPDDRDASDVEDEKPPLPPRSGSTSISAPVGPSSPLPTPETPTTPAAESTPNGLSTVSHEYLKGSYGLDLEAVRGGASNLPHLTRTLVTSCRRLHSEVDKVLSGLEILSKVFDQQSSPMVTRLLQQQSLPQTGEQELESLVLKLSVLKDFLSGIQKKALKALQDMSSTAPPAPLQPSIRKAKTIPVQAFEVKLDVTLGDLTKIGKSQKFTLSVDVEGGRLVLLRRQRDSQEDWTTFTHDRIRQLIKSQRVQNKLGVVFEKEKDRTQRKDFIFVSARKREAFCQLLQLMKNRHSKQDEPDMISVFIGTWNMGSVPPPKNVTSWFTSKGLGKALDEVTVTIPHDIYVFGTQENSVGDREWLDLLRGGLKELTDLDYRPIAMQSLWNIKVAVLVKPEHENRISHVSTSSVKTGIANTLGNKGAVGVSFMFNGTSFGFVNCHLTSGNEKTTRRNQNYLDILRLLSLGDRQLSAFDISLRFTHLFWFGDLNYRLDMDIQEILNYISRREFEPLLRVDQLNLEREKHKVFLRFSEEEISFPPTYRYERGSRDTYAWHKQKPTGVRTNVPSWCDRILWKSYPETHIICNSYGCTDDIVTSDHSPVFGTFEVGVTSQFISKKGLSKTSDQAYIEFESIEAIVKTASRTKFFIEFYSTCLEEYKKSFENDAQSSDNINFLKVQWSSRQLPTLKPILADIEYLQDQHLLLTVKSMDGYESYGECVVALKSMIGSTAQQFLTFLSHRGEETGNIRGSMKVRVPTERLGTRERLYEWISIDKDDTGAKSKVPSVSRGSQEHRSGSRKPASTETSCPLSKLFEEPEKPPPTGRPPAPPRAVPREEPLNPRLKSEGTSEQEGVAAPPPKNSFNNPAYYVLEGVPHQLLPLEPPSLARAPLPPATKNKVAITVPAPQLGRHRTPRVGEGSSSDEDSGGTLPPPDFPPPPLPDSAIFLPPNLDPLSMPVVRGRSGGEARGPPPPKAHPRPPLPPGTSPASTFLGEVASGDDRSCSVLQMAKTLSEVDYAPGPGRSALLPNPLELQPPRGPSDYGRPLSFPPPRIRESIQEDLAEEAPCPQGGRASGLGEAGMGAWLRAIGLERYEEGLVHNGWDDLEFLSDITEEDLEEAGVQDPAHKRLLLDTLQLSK
As to the kind of experiment: Inhibition of SHIP2 in TNF alpha-treated mouse 3T3L1 cells assessed as potentiation of insulin-stimulated Akt phosphorylation at Thr308 at 10 uM treated for 15 mins after TNF alpha challenge for 16 hrs and prior to insulin stimulation measured after 2 hrs by Western blot analysis relative to untreated control. The format is cell-based. To be noted: 3T3-L1. The essentials:
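3T3-L1 fibroblasts differentiated into adipocytes, then serum-starved 16 h with TNFα 20 ng/mL. Treated with compound 10 µM or 0.1% DMSO for 15 min, then stimulated with 17 nM insulin at 37 °C for 2 h. Cells lysed on ice at pH 7.5 and Thr308 phospho-Akt measured by western blot. Results given as fold change versus TNFα+insulin control. Mean ± SE.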
(In western blotting, separated proteins are transferred to a membrane and probed.)

Data set [8] has as its system Mus musculus. Nature of the data set: Antidiabetic activity in db/db mouse assessed as decrease in glucose intolerance at 300 mg/kg, po bid for 10 days by glucose tolerance test. More on the design: dose 300 mg/kg. Type of data set: functional, organism-based. The essentials: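 Male mice, 8 weeks old, dosed orally twice daily with 300 mg/kg in 0.5% methylcellulose, or vehicle, for 13 days (C57BL/6J) or 10 days (db/db). After a 6 h fast, glucose 2 g/kg given ip. Tail-vein blood sampled at set times and plasma glucose measured by glucometer. AUC calculated. Mean ± SE, n=5-8; ANOVA with Bonferroni test versus vehicle.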

Results on 2 compounds are retold here after ChEMBL document CHEMBL2331279, “Rational design and synthesis of 4-substituted 2-pyridin-2-ylamides with inhibitory effects on SH2 domain-containing inositol 5'-phosphatase 2 (SHIP2)” (Eur J Med Chem, 2013).

Activity calls are given as the source filed them. No cut-off for these calls is given here.

With `O=C(Cc1c(F)cccc1F)Nc1cc(OCc2ccc(Cl)cc2)ccn1`, the Activity came to 5.34 g/day in the data set on Mus musculus [1]; 1.67 g in the data set with Mus musculus [2]; 39.4 g with Mus musculus [3]; 88 mg/dL in the data set on Mus musculus [4]; 0.86 g in the data set on Mus musculus [5]; 6.86 ng/mL in the data set with Mus musculus [6]. The fold change (FC) in data set [7] stood at 1.3. Besides, the inhibition result with Mus musculus [8] was “Active”.
On to `C[C@H](NC(=O)c1sccc1OCc1ccc(Cl)cc1)c1ccccc1`, for which the Activity in the data set on Mus musculus [1] came to 6.5 g/day; in the data set with Mus musculus [2], 1.8 g; with Mus musculus [3] it was 40.1 g; in the data set on Mus musculus [4], 87 mg/dL; in the data set with Mus musculus [5], 0.73 g; with Mus musculus [6] it was 9.95 ng/mL. The fold change (FC) in data set [7] stood at 1.2. In the data set on Mus musculus [8], the inhibition entry is “Active”.
